Measured values reported in ChEMBL document CHEMBL1123812, “Pyrroloisoquinoline antidepressants. 2. In-depth exploration of structure-activity relationships” (J Med Chem, 1987).
Calls of active or inactive are those of the source.

Legend:
[1] = target: Serotonin 2 (5-HT2) receptor (Rattus norvegicus) (UniProt P30994+P08909+P14842); experiment: Binding affinity towards 5-hydroxytryptamine 2 receptor at 1.0 uM concentration; type: protein assay
Summary of the method: (§1)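 Rat brain crude synaptic membranes in 20 mM NaHEPES pH 7.5. Ligands: α1 cortex […] 0.4 nM, nonspecific with (-)-NE 100 μM, 30 min at 25 °C. […] D2 striatum [3H]spiperone 0.05 nM with (+)-butaclamol 1 μM, 45 min at 37 °C. S1 cortex [3H]5-HT 1 nM plus glutathione and MgCl2, with 5-HT 10 μM, 20 min at 37 °C. […] Samples filtered on GF/B and counted.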

[2] = target: D(2) dopamine receptor (Rattus norvegicus) (UniProt P61169); experiment: Binding affinity towards dopamine receptor D2 at 1.0 uM concentration; summary of the method: as §1
Chain of D(2) dopamine receptor (Rattus norvegicus) (P61169 whole entry): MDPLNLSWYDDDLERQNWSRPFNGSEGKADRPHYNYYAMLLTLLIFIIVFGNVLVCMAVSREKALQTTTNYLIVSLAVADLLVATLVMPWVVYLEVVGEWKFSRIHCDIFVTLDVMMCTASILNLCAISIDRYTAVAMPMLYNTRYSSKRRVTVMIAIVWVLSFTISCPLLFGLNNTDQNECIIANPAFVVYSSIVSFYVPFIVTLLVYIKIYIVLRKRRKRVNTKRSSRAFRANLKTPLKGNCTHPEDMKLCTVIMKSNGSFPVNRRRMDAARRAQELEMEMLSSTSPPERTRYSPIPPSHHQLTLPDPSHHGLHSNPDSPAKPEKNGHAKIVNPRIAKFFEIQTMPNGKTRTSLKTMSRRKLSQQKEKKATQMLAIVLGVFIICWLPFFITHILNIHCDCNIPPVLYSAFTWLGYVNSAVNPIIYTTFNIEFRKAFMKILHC

Mus musculus [3] = species: Mus musculus; experiment: Gross behavioral effects ascertained in mice; W indicates weak stimulant or depressant activity of little significance.; type: functional, organism-based
Summary of the method: (§2)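 Male Swiss Webster mice, 18–24 g, three per dose, given ip doses of 1, 3, 10, 30, 100 and 300 mg/kg. Observed for gross behavior and held for 4 days. Scored as weak (W), stimulant (S), depressant (D) or convulsant (C).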

Mus musculus [4] = experiment: Ability to antagonise intraperitoneal dose; inactive (<10% antagonism) at 30 mg/kg is represented as I-30.; type: functional, organism-based; set-up: dose 30 mg/kg
Summary of the method: (§3)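 Nonfasted male Swiss Webster mice, 18–24 g, ten per dose level and in saline controls. Test compound given ip 30 min before tetrabenazine 32 mg/kg ip; dose expressed as free base. Motor activity and ptosis scored. Control response ≤90% corrected by Abbott's formula.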

Mus musculus [5] = species: Mus musculus; experiment: Antagonism of tetrabenazine (TBZ)-induced depression in mice measured for ptosis; type: functional; details: Mus musculus; read-out: ED50; summary of the method: as §3
Rattus norvegicus = species: Rattus norvegicus; experiment: Ability to inhibit the uptake of tritiated norepinephrine (NE) at 0.1 uM concentration; type: functional
Summary of the method: (§4)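 Male Wistar rat brain synaptosomes (P2 fraction): hypothalamus for NE, striatum for DA, cerebral cortex for 5-HT. Buffer is Tris- or HEPES-buffered salt medium with glucose, ascorbate and nialamide, pH 7.4 at 37 °C. Preincubated 10 min at 37 °C with compound. Uptake started with [3H]NE 100–300 nM, [3H]DA 50–300 nM or [3H]5-HT 100–200 nM, incubated 3 min (DA) or 6–10 min (NE, 5-HT). Blanks held on ice. Filtered, counted by scintillation.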

[6] = target: Sodium-dependent serotonin transporter (Rattus norvegicus) (UniProt P31652); experiment: Inhibition of tritiated serotonin(5-HT) uptake at 0.1 uM concentration; type: functional; summary of the method: as §4
Chain of Sodium-dependent serotonin transporter (Rattus norvegicus) (P31652 whole entry): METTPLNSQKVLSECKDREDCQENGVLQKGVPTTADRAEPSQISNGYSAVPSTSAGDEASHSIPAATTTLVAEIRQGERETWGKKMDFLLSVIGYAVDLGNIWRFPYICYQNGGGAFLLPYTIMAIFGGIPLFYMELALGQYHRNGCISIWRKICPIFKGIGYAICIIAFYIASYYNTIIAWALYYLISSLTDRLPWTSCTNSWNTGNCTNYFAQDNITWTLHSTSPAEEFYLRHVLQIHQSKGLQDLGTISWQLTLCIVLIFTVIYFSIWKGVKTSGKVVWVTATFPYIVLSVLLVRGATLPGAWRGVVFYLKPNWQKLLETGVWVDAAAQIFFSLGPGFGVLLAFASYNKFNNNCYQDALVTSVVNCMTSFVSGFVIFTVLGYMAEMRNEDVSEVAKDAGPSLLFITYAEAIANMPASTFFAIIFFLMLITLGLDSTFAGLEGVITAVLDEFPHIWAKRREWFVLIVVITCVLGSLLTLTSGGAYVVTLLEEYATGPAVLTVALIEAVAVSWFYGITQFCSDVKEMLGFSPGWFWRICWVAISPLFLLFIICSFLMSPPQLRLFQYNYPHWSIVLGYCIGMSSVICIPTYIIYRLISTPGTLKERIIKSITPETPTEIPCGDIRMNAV

[7] = target: Sodium-dependent dopamine transporter (Rattus norvegicus) (UniProt P23977); experiment: Inhibition of tritiated dopamine (DA) uptake at 0.1 uM concentration; type: functional; summary of the method: as §4
Chain of Sodium-dependent dopamine transporter (Rattus norvegicus) (P23977 whole entry): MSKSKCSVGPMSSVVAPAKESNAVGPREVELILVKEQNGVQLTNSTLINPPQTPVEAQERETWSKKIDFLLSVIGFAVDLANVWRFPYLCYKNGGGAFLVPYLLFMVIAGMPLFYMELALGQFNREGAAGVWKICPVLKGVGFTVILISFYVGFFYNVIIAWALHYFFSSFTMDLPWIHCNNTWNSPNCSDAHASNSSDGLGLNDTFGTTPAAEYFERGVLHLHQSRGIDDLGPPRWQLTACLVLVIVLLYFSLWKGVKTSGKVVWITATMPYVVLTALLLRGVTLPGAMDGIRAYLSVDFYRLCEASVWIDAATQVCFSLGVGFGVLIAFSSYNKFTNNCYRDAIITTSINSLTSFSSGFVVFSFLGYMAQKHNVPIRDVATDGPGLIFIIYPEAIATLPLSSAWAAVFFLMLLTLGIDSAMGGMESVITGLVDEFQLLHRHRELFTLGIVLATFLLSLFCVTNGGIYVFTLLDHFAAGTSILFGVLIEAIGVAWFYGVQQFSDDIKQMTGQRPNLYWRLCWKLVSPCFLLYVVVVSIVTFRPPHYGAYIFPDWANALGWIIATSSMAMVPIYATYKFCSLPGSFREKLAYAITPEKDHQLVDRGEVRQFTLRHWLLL

[8] = target: Serotonin 2 (5-HT2) receptor (Rattus norvegicus, UniProt P30994+P08909+P14842); experiment: Binding affinity towards 5-hydroxytryptamine 2 receptor; type: protein assay
Mus musculus [9] = species: Mus musculus; experiment: Antagonism of tetrabenazine (TBZ)-induced depression measured in mice by motor activity; type: functional; details: Mus musculus; read-out: ED50; summary of the method: as §3
[10] = target: Serotonin 1 (5-HT1) receptor (Rattus norvegicus) (UniProt P28564+P30940+P19327+P28565); experiment: Binding affinity towards serotonin S1 receptor at 1.0 uM; type: protein assay; summary of the method: as §1
[11] = target: Sodium-dependent dopamine transporter (Rattus norvegicus) (UniProt P23977); experiment: Ability to inhibit the uptake of [3H]dopamine (DA) 0.1 uM concentration at rat brain synaptosomes; type: functional, subcellular; summary of the method: as §4
[12] = target: Norepinephrine transporter (Rattus norvegicus) (UniProt Q9WTR4); experiment: Ability to inhibit the uptake of [3H]norepinephrine (NE) 0.1 uM concentration at rat brain synaptosomes; type: functional, subcellular; summary of the method: as §4
Chain of Norepinephrine transporter (Rattus norvegicus) (Q9WTR4 as listed by the source): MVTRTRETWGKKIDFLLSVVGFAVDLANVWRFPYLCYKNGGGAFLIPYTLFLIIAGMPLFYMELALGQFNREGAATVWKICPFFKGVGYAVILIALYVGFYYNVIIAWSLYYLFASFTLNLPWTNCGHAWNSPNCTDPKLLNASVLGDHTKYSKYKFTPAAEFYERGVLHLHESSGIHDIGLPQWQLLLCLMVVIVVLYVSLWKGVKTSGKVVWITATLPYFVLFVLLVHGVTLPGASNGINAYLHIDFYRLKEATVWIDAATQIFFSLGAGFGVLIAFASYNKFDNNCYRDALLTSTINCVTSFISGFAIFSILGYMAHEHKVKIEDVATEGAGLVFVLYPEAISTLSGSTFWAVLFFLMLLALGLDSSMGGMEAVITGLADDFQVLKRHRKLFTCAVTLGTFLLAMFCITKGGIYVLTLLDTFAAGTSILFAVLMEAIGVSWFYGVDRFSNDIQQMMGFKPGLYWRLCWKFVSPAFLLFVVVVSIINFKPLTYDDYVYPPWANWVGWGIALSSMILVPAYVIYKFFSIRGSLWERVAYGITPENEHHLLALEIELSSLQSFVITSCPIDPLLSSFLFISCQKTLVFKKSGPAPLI

[13] = target: Sodium-dependent serotonin transporter (Rattus norvegicus) (UniProt P31652); experiment: Ability to inhibit the uptake of [3H]- serotonin(5-HT) 0.1 uM concentration at rat brain synaptosomes; type: functional, subcellular; summary of the method: as §4
[14] = target: Adrenergic receptor alpha-1 (Rattus norvegicus) (UniProt P15823+P23944+P43140); experiment: Binding affinity towards alpha-1 adrenergic receptor at 1.0 uM concentration; type: protein assay; summary of the method: as §1
[15] = target: Serotonin 1 (5-HT1) receptor (Rattus norvegicus, UniProt P28564+P30940+P19327+P28565); experiment: Binding affinity towards serotonin S1 receptor; type: protein assay; summary of the method: as §1
[16] = target: Sodium-dependent dopamine transporter (Rattus norvegicus, UniProt P23977); experiment: Inhibition of the uptake of tritiated dopamine (DA) in rat synaptosomes; type: subcellular, Brain
Chain of Sodium-dependent dopamine transporter (P23977 whole entry): as the sequence (P23977 whole entry) above

[17] = target: T1, Adrenergic receptor alpha-1 (Rattus norvegicus, UniProt P15823+P23944+P43140); experiment: Binding affinity towards alpha-1 adrenergic receptor; type: protein assay
T1 sequence (P15823 whole entry): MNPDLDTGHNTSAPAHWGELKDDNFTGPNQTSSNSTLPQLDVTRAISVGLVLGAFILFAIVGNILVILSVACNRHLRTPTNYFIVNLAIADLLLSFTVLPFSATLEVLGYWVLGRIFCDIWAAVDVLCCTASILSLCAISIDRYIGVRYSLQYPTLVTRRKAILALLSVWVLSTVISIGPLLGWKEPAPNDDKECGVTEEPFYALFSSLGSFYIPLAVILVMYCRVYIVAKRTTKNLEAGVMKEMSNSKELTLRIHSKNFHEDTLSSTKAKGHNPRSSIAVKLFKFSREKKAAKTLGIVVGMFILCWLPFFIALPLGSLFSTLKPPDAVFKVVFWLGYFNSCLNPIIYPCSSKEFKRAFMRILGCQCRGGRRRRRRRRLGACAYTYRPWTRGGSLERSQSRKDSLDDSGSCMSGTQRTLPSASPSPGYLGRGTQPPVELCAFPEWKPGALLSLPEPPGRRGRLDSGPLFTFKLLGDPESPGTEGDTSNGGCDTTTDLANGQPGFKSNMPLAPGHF
T1 sequence (P23944 whole entry): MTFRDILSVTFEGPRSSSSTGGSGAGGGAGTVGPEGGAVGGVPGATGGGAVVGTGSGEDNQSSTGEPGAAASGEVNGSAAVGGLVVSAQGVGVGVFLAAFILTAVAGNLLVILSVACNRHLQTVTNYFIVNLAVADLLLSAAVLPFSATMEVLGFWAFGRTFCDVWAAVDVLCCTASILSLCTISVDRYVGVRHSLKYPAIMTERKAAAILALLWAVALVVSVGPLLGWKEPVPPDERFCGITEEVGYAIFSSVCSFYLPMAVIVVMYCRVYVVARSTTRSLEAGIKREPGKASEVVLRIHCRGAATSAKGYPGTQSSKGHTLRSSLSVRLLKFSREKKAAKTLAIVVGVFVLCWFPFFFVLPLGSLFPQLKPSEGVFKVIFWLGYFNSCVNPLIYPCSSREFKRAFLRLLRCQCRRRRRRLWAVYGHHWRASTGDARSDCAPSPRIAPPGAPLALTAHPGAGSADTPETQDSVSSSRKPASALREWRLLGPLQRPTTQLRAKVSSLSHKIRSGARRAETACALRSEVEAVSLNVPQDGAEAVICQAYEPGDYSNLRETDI
T1 sequence (P43140 whole entry): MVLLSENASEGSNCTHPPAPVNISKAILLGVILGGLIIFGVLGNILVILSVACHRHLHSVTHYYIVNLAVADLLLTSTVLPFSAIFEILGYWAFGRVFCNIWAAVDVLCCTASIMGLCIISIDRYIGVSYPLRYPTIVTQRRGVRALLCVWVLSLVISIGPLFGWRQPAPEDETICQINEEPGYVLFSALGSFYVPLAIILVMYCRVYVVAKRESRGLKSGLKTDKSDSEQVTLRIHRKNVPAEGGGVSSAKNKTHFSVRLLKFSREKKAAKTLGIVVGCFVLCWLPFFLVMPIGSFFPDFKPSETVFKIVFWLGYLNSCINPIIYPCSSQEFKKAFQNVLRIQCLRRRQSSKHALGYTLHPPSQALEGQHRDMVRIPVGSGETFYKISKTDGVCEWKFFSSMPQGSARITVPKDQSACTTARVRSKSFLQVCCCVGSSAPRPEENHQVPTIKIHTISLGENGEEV

Mus musculus [18] = species: Mus musculus; experiment: Gross behavioral effects ascertained in mice; S indicates significant stimulant properties.; type: functional, organism-based; summary of the method: as §2
[19] = target: Muscarinic acetylcholine receptor (Rattus norvegicus) (UniProt P08482+P08483+P08485+P08911+P10980); experiment: Binding affinity towards Muscarinic acetylcholine receptor at 1.0 uM concentration; type: protein assay
[20] = target: Adrenergic receptor alpha-2 (Rattus norvegicus) (UniProt P22086+P19328+P22909); experiment: Binding affinity towards alpha-2 adrenergic receptor at 1.0 uM concentration; type: protein assay
[21] = target: Norepinephrine transporter (Rattus norvegicus, UniProt Q9WTR4); experiment: Inhibition of uptake of tritiated norepinephrine (NE) in rat synaptosomes; type: subcellular, Brain
Chain of Norepinephrine transporter (Q9WTR4 whole entry): as the sequence (Q9WTR4 as listed by the source) above

Mus musculus [22] = experiment: Ability to antagonise intraperitoneal dose; inactive (<10% antagonism) at 30 mgjkg is represented as I-30.; type: functional, organism-based; summary of the method: as §3

Chain of Serotonin 2 (5-HT2) receptor (Rattus norvegicus) (P08909 whole entry, looked up): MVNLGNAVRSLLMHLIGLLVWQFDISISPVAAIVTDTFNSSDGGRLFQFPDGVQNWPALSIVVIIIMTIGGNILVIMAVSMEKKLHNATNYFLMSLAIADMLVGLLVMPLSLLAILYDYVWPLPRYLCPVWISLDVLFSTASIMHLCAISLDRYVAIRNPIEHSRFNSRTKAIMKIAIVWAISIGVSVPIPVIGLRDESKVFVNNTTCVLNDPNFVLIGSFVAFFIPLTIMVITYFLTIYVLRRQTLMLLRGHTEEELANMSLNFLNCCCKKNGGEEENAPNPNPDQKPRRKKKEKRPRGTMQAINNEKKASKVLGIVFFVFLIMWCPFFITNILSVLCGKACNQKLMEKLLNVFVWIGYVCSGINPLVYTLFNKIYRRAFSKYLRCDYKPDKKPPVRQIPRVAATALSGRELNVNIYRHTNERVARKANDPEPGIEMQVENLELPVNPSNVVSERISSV
Chain of Serotonin 2 (5-HT2) receptor (Rattus norvegicus) (P14842 whole entry, looked up): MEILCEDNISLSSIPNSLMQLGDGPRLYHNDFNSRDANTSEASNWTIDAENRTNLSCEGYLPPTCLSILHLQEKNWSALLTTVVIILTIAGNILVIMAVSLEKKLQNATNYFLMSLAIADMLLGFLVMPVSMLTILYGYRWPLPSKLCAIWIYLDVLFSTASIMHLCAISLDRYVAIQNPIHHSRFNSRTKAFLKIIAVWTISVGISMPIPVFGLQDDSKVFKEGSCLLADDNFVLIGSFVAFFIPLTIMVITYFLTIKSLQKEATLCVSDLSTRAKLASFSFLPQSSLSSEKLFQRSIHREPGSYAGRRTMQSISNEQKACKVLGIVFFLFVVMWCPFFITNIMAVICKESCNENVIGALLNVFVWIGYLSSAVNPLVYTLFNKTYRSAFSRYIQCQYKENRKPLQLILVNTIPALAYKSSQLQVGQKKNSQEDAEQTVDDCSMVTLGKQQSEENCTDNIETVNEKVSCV
Chain of Serotonin 2 (5-HT2) receptor (Rattus norvegicus) (P30994 whole entry, looked up): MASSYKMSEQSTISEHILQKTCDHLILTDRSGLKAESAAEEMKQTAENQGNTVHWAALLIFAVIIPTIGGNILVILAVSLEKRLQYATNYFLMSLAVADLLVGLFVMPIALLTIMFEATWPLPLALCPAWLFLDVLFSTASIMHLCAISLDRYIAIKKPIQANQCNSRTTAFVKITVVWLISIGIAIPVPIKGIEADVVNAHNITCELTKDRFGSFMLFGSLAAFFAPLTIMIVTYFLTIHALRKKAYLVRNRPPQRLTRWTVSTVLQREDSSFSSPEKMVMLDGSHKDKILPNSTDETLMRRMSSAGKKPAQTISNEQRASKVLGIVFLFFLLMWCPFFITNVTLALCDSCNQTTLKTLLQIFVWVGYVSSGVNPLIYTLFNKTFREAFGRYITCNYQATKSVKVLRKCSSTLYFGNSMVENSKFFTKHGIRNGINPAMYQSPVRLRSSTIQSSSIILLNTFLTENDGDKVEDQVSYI

SMILES: c1ccc([C@@H]2CN3CCC[C@@H]3c3ccccc32)cc1 (stereo in doubt; (-)-7b)
- inhibition [1]: 58%
- inhibition [2]: 14%
- behavior (Mus musculus [3]): Partial stimulant

SMILES: COc1ccc([C@@H]2CN3CCC[C@H]3c3ccccc32)cc1OC
- ED50 (Mus musculus [4]): inactive
- ED50 (Mus musculus [5]): 29.4 mg/kg
- behavior (Mus musculus [3]): Weak
- Inhibition (Rattus norvegicus): 9%
- inhibition [6]: 27%
- inhibition [7]: 11%

SMILES: Br.Nc1ccc([C@@H]2CN3CCC[C@H]3c3ccccc32)cc1
- Ki [8]: 29 nM
- inhibition [2]: 16%
- ED50 (Mus musculus [5]): 0.2 mg/kg
- ED50 (Mus musculus [9]): 1 mg/kg
- inhibition [10]: 36%
- inhibition [11]: 77%
- inhibition [12]: 89%
- inhibition [13]: 17%
- inhibition [14]: 69%

SMILES: Br.Clc1ccccc1[C@@H]1CN2CCC[C@@H]2c2ccccc21 (stereo in doubt; (-)-24b)
- Ki [15]: 2700 nM
- Ki [16]: 775 nM
- Ki [17]: 620 nM

SMILES: Br.Clc1ccc([C@@H]2CN3CCC[C@@H]3c3ccccc32)cc1
- inhibition [1]: 59%
- inhibition [2]: 35%
- ED50 (Mus musculus [5]): 0.34 mg/kg
- ED50 (Mus musculus [9]): 0.55 mg/kg
- behavior (Mus musculus [18]): Stimulant
- inhibition [19]: 0%
- inhibition [14]: 61%
- inhibition [20]: 35%

SMILES: CN1CCc2cc(Cl)c(O)cc2[C@@H](c2ccccc2)C1 [SCH-23390]
- Ki [8]: 13 nM
- inhibition [2]: 53%
- inhibition [10]: 75%
- inhibition [14]: 65%

SMILES: Clc1ccc([C@@H]2CN3CCC[C@@H]3c3cc(Cl)ccc32)cc1
- inhibition [2]: 55%
- ED50 (Mus musculus [5]): ~4 mg/kg
- ED50 (Mus musculus [9]): 37.4 mg/kg
- behavior (Mus musculus [3]): Partial stimulant
- inhibition [10]: 11%
- Ki [16]: 3.2 nM
- Ki [21]: 3.2 nM
- inhibition [14]: 20%
- inhibition [20]: 10%

SMILES: c1ccc([C@@H]2CN3CCC[C@@H]3c3ccccc32)cc1 (stereo in doubt; (+)-7b)
- inhibition [2]: 40%
- behavior (Mus musculus [18]): Stimulant
- inhibition [20]: 64%

SMILES: c1ccc(C[C@H]2CN3CCC[C@H]3c3ccccc32)cc1
- ED50 (Mus musculus [4]): inactive
- ED50 (Mus musculus [22]): inactive
- inhibition [11]: 19%
- inhibition [12]: 69%
- inhibition [13]: 32%

SMILES: c1ccc([C@@H]2CN3CCC[C@@H]3c3ccccc32)cc1
- ED50 (Mus musculus [4]): inactive
- ED50 (Mus musculus [22]): inactive
- behavior (Mus musculus [3]): Partial stimulant
- inhibition [11]: 6%
- inhibition [12]: 4%
- inhibition [13]: 16%

SMILES: CNCCC(Oc1ccc(C(F)(F)F)cc1)c1ccccc1 (stereo not drawn)
- inhibition [2]: 12%
- inhibition [10]: 13%
